Measurements from ChEMBL document CHEMBL4052819 (2017).
≈ marks a conversion by molar mass, not a printed value. Calls of active or inactive are those of the source. The rule behind the calls is not given here. Non-standard residues stand in square brackets, D forms with d. Residues, ends and D or L forms follow the SMILES beside them. *: point of attachment. Cha = N[C@@H](CC1CCCCC1)C(=O)O; Heptanoyl = CCCCCCC(=O)*; Octanoyl = CCCCCCCC(=O)*; Dab = NCC[C@H](N)C(=O)O

Tests used:
Acinetobacter baumannii [1] = experiment: Antibacterial activity against Acinetobacter baumannii ATCC 19606 after 18 to 20 hrs by broth microdilution method; type: functional; details: ATCC 19606 = CIP 70.34 = JCM 6841
Escherichia coli [2] = experiment: Antibacterial activity against Escherichia coli ATCC 25922 after 18 to 20 hrs by broth microdilution method; type: functional
In short: (§1)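 Broth microdilution in tryptic soy broth: 2-fold dilutions mixed 1:1 with ~1.5 × 10^5 CFU/mL inoculum, final 0.5–32 μg/mL; 37 °C, 18–20 h. MIC taken as lowest concentration giving no visible growth. At least three independent experiments, one replicate each.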

Klebsiella pneumoniae [3] = experiment: Antibacterial activity against Klebsiella pneumoniae ATCC 13883 after 18 to 20 hrs by broth microdilution method; type: functional
Pseudomonas aeruginosa [4] = experiment: Antibacterial activity against Pseudomonas aeruginosa ATCC 27853 after 18 to 20 hrs by broth microdilution method; type: functional; in short: as §1
Enterococcus faecium [5] = experiment: Antibacterial activity against Enterococcus faecium ATCC 19434 after 18 to 20 hrs by broth microdilution method; type: functional; in short: as §1
Staphylococcus aureus [6] = experiment: Antibacterial activity against Staphylococcus aureus ATCC 29213 after 18 to 20 hrs by broth microdilution method; type: functional; in short: as §1
Staphylococcus aureus [7] = experiment: Antibacterial activity against methicillin-resistant Staphylococcus aureus ATCC 43300 after 18 to 20 hrs by broth microdilution method; type: functional
In short: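 Broth microdilution in tryptic soy broth: 2-fold dilutions mixed 1:1 with ~1.5 × 10^5 CFU/mL bacterial suspension in TSB, final 0.5–32 μg/mL, 37 °C for 18–20 h. MIC = lowest concentration with no visible growth. At least three independent experiments, one replicate each.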

Acinetobacter baumannii [8] = experiment: Bactericidal activity against Acinetobacter baumannii ATCC 19606; type: functional; details: ATCC 19606 = CIP 70.34 = JCM 6841, read-out: MBC99.9
In short: (§2)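 MBC from MIC plates at end point: 50 μL from each well with no visible growth plated on tryptic soy agar and counted. MBC taken as lowest concentration giving ≥99.9% fall in viable count relative to initial inoculum. Three independent experiments, one replicate each.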

Escherichia coli [9] = experiment: Bactericidal activity against Escherichia coli ATCC 25922; type: functional; details: read-out: MBC99.9; in short: as §2
Klebsiella pneumoniae [10] = experiment: Bactericidal activity against Klebsiella pneumoniae ATCC 13883; type: functional; details: read-out: MBC99.9; in short: as §2
Pseudomonas aeruginosa [11] = experiment: Bactericidal activity against Pseudomonas aeruginosa ATCC 27853; type: functional; details: read-out: MBC99.9; in short: as §2
Enterococcus faecium [12] = experiment: Bactericidal activity against Enterococcus faecium ATCC 19434; type: functional; details: read-out: MBC99.9; in short: as §2
Staphylococcus aureus [13] = experiment: Bactericidal activity against Staphylococcus aureus ATCC 29213; type: functional; details: read-out: MBC99.9; in short: as §2
Staphylococcus aureus [14] = experiment: Bactericidal activity against methicillin-resistant Staphylococcus aureus ATCC 43300; type: functional; details: read-out: MBC99.9
In short: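 MBC taken at the end of the MIC test: 50 μL from each well without visible growth plated on tryptic soy agar. MBC = lowest concentration giving ≥99.9% reduction in viable cells relative to the initial inoculum. Three independent experiments, one replicate each.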

Escherichia coli [15] = experiment: Antibacterial activity against Escherichia coli ATCC 25922 after 18 to 20 hrs in presence of 95% serum by broth microdilution method; type: functional
In short: (§3)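 Same microdilution with human serum as medium: compound 2-fold diluted in 100% serum, mixed 1:1 with 90% serum holding ~1.5 × 10^5 CFU/mL, giving 95% serum and final 0.5–64 μg/mL. MIC read as no visible growth after incubation as for the broth test.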

Staphylococcus aureus [16] = experiment: Antibacterial activity against Staphylococcus aureus ATCC 29213 after 18 to 20 hrs in presence of 95% serum by broth microdilution method; type: functional; in short: as §3
Escherichia coli [17] = experiment: Antibacterial activity against Escherichia coli ATCC 25922 in presence of 100% serum measured immediately post compound addition in serum by broth microdilution method; type: functional
In short: (§4)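 Serum stability: compound added to 100% human serum at final 64 μg/mL, held at 37 °C, sampled at 0, 6, 12 and 24 h. […] Residual activity compared with untreated control.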

Escherichia coli [18] = experiment: Antibacterial activity against Escherichia coli ATCC 25922 in presence of 100% serum after 6 hrs by broth microdilution method; type: functional; details: ATCC 25922, 6 h; in short: as §4
Escherichia coli [19] = experiment: Antibacterial activity against Escherichia coli ATCC 25922 in presence of 100% serum after 12 hrs by broth microdilution method; type: functional; details: ATCC 25922, 12 h; in short: as §4
Escherichia coli [20] = experiment: Antibacterial activity against Escherichia coli ATCC 25922 in presence of 100% serum after 24 hrs by broth microdilution method; type: functional; details: ATCC 25922, 24 h; in short: as §4
Pseudomonas aeruginosa [21] = experiment: Bactericidal activity against Pseudomonas aeruginosa ATCC 27853 after 60 mins in presence of LPS; type: functional
In short: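 P. aeruginosa at ~10^6 CFU/mL in TSB with E. coli O111:B4 LPS (final 10, 25, 50 or 100 μg/mL), then compound at final 16 μg/mL. Incubated 37 °C, 200 rpm, 60 min; survivors counted on TSA. Three independent experiments, one replicate each.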

Acinetobacter baumannii [22] = experiment: Potentiation of rifampicin-mediated antibacterial activity against Acinetobacter baumannii ATCC 19606 assessed as rifampicin MIC at 2 ug/ml by checkerboard method (reference value: 16 ug/ml); type: functional; details: ATCC 19606 = CIP 70.34 = JCM 6841
Acinetobacter baumannii [23] = experiment: Potentiation of rifampicin-mediated antibacterial activity against Acinetobacter baumannii ATCC 19606 assessed as decrease in rifampicin MIC at 4 ug/ml by checkerboard method relative to control; type: functional, ATCC 19606 = CIP 70.34 = JCM 6841
Klebsiella pneumoniae [24] = experiment: Potentiation of rifampicin-mediated antibacterial activity against Klebsiella pneumoniae ATCC 13883 assessed as rifampicin MIC at 2 ug/ml by checkerboard method (reference value: 16 ug/ml); type: functional
Klebsiella pneumoniae [25] = experiment: Potentiation of rifampicin-mediated antibacterial activity against Klebsiella pneumoniae ATCC 13883 assessed as decrease in rifampicin MIC at 2 ug/ml by checkerboard method relative to control; type: functional
Acinetobacter baumannii [26] = experiment: Potentiation of ampicillin-mediated antibacterial activity against Acinetobacter baumannii ATCC 19606 assessed as decrease in ampicillin MIC at 4 ug/ml by checkerboard method relative to control; type: functional, ATCC 19606 = CIP 70.34 = JCM 6841
Acinetobacter baumannii [27] = experiment: Potentiation of clarithromycin-mediated antibacterial activity against Acinetobacter baumannii ATCC 19606 assessed as decrease in clarithromycin MIC at 4 ug/ml by checkerboard method relative to control; type: functional, ATCC 19606 = CIP 70.34 = JCM 6841
Acinetobacter baumannii [28] = experiment: Potentiation of erythromycin-mediated antibacterial activity against Acinetobacter baumannii ATCC 19606 assessed as decrease in erythromycin MIC at 4 ug/ml by checkerboard method relative to control; type: functional, ATCC 19606 = CIP 70.34 = JCM 6841
Acinetobacter baumannii [29] = experiment: Potentiation of vancomycin-mediated antibacterial activity against Acinetobacter baumannii ATCC 19606 assessed as decrease in vancomycin MIC at 4 ug/ml by checkerboard method relative to control; type: functional, ATCC 19606 = CIP 70.34 = JCM 6841
Klebsiella pneumoniae [30] = experiment: Potentiation of ampicillin-mediated antibacterial activity against Klebsiella pneumoniae ATCC 13883 assessed as decrease in ampicillin MIC at 4 ug/ml by checkerboard method relative to control; type: functional
Klebsiella pneumoniae [31] = experiment: Potentiation of clarithromycin-mediated antibacterial activity against Klebsiella pneumoniae ATCC 13883 assessed as decrease in clarithromycin MIC at 4 ug/ml by checkerboard method relative to control; type: functional
Klebsiella pneumoniae [32] = experiment: Potentiation of erythromycin-mediated antibacterial activity against Klebsiella pneumoniae ATCC 13883 assessed as decrease in erythromycin MIC at 4 ug/ml by checkerboard method relative to control; type: functional
Klebsiella pneumoniae [33] = experiment: Potentiation of vancomycin-mediated antibacterial activity against Klebsiella pneumoniae ATCC 13883 assessed as decrease in vancomycin MIC at 4 ug/ml by checkerboard method relative to control; type: functional

Row | Compound | MIC (Acinetobacter baumannii [1]) [µg/mL] | MIC (Escherichia coli [2]) [µg/mL] | MIC (Klebsiella pneumoniae [3]) [µg/mL] | MIC (Pseudomonas aeruginosa [4]) [µg/mL] | MIC (Enterococcus faecium [5]) [µg/mL] | MIC (Staphylococcus aureus [6]) [µg/mL] | MIC (Staphylococcus aureus [7]) [µg/mL] | MBC (Acinetobacter baumannii [8]) [µg/mL] | MBC (Escherichia coli [9]) [µg/mL] | MBC (Klebsiella pneumoniae [10]) [µg/mL] | MBC (Pseudomonas aeruginosa [11]) [µg/mL] | MBC (Enterococcus faecium [12]) [µg/mL] | MBC (Staphylococcus aureus [13]) [µg/mL] | MBC (Staphylococcus aureus [14]) [µg/mL] | MIC (Escherichia coli [15]) [µg/mL] | MIC (Staphylococcus aureus [16]) [µg/mL] | MIC (Escherichia coli [17]) [µg/mL] | MIC (Escherichia coli [18]) [µg/mL] | MIC (Escherichia coli [19]) [µg/mL] | MIC (Escherichia coli [20]) [µg/mL] | further results
1 | CCCCCCCC(=O)N[C@@H](CCN)C(=O)N[C@H](C(=O)N[C@@H](CCN)C(=O)N[C@H](Cc1ccccc1)C(=O)N[C@@H](CC(C)C)C(=O)N[C@@H](CCN)C(=O)N[C@@H](C(=O)N[C@@H](CC(C)C)C(=O)N[C@@H](CO)C(N)=O)C(C)C)[C@@H](C)CC (Octanoyl-[Dab]I[Dab][dF]L[Dab][dV]LS-NH2) | 16 (≈ 14.3 µM) | 2 to 4 (≈ 1.79 to 3.58 µM) | 8 to 16 (≈ 7.17 to 14.3 µM) | 2 (≈ 1.79 µM) | 16 (≈ 14.3 µM) | 8 to 16 (≈ 7.17 to 14.3 µM) | 8 to 16 (≈ 7.17 to 14.3 µM) | 16 to 32 (≈ 14.3 to 28.7 µM) | 16 (≈ 14.3 µM) | 8 to 16 (≈ 7.17 to 14.3 µM) | 8 to 16 (≈ 7.17 to 14.3 µM) | 16 to 32 (≈ 14.3 to 28.7 µM) | 16 (≈ 14.3 µM) | 8 to 32 (≈ 7.17 to 28.7 µM) | 8 | 16 to 32 | 8 | 8 | 8 | 8 | Activity (Pseudomonas aeruginosa [21]): inactive
2 | CCCCCCC(=O)N[C@@H](CCN)C(=O)N[C@@H](Cc1ccccc1)C(=O)N[C@@H](CCN)C(=O)N[C@H](Cc1ccccc1)C(=O)N[C@@H](CC(C)C)C(=O)N[C@@H](CCN)C(=O)N[C@H](CC(C)C)C(=O)N[C@@H](Cc1ccccc1)C(=O)N[C@@H](CO)C(N)=O (Heptanoyl-[Dab]F[Dab][dF]L[Dab][dL]FS-NH2) | 2 to 4 (≈ 1.69 to 3.38 µM) | 0.5 to 2 (≈ 0.422 to 1.69 µM) | 1 (≈ 0.844 µM) | 1 to 2 (≈ 0.844 to 1.69 µM) | 8 (≈ 6.75 µM) | 8 (≈ 6.75 µM) | 8 (≈ 6.75 µM) | 4 (≈ 3.38 µM) | 8 to 16 (≈ 6.75 to 13.5 µM) | 2 (≈ 1.69 µM) | 4 (≈ 3.38 µM) | 16 (≈ 13.5 µM) | 8 to 32 (≈ 6.75 to 27 µM) | 8 to 16 (≈ 6.75 to 13.5 µM) | 32 | 32 to 64 |  |  |  |  | Activity (Pseudomonas aeruginosa [21]): inactive
3 | CC[C@H](C)[C@H](NC(=O)[C@H](CCN)NC(=O)[C@@H](N)CC1CCCCC1)C(=O)N[C@@H](CCN)C(=O)N[C@H](Cc1ccccc1)C(=O)N[C@@H](CC(C)C)C(=O)N[C@@H](CCN)C(=O)N[C@@H](C(=O)N[C@@H](CC(C)C)C(=O)N[C@@H](CO)C(N)=O)C(C)C (H-[Cha][Dab]I[Dab][dF]L[Dab][dV]LS-NH2) | ≥ 32 | 4 to 8 (≈ 3.5 to 7 µM) | 32 (≈ 28 µM) | 2 to 8 (≈ 1.75 to 7 µM) | > 32 | > 32 | 32 (≈ 28 µM) |  |  |  | 16 to 32 (≈ 14 to 28 µM) |  |  |  | 2 | > 64 | 1 to 2 | > 32 | > 32 | > 32 | MIC (Acinetobacter baumannii [22]): 0.0039 to 0.0078 µg/mL; fold change (FC) (Acinetobacter baumannii [23]): 4096; MIC (Klebsiella pneumoniae [24]): 0.0039 µg/mL; fold change (FC) (Klebsiella pneumoniae [25]): >=8192; fold change (FC) (Acinetobacter baumannii [26]): 2 - 4; fold change (FC) (Acinetobacter baumannii [27]): 2048; fold change (FC) (Acinetobacter baumannii [28]): 64; fold change (FC) (Acinetobacter baumannii [29]): 32 - 64; fold change (FC) (Klebsiella pneumoniae [30]): 1; fold change (FC) (Klebsiella pneumoniae [31]): 2048 - 4096; fold change (FC) (Klebsiella pneumoniae [32]): 512; fold change (FC) (Klebsiella pneumoniae [33]): 1
